Legend:
Hs-578T = assay: Antiproliferative activity against human Hs-578T cells assessed as cell growth at 0.00000001 M incubated for 48 hrs by SRB assay relative to control; assay type: functional; details: dose 10 nM, read-out: Activity
How it was run: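 NCI-60 five-dose mode, 10^-4 to 10^-8 M in 10-fold steps. RPMI 1640, 5% FBS, 2 mM L-glutamine; 24 h preincubation, then 48 h drug exposure at 37 °C. Stocks in DMSO at 400× the top concentration, diluted in medium with gentamicin. TCA fixation, SRB staining, absorbance at 515 nm. Percent growth from time-zero (Tz), control (C) and test (Ti) readings.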

KM12 = assay: Growth inhibition against human KM12 cells incubated for 48 hrs by sulforhodamine B assay; assay type: functional
A498 = assay: Antiproliferative activity against human A498 cells assessed as cell growth inhibition by measuring lethal concentration incubated for 48 hrs by sulforhodamine B assay; assay type: functional; details: read-out: LC50 (the source's name)
SNB-19 [1] = assay: Antiproliferative activity against human SNB-19 cells assessed as cell growth at 0.0000001 M incubated for 48 hrs by SRB assay relative to control; assay type: functional; details: dose 100 nM, read-out: Activity
SN12C = assay: Antiproliferative activity against human SN12C cells assessed as cell growth at 0.00001 M incubated for 48 hrs by SRB assay relative to control; assay type: functional; details: read-out: Activity
SF-268 = assay: Growth inhibition against human SF-268 cells incubated for 48 hrs by sulforhodamine B assay; assay type: functional
OVCAR-8 = assay: Antiproliferative activity against human OVCAR-8 cells assessed as cell growth at 0.000001 M incubated for 48 hrs by SRB assay relative to control; assay type: functional; details: read-out: Activity
HOP-92 = assay: Antiproliferative activity against human HOP-92 cells assessed as cell growth inhibition by measuring lethal concentration incubated for 48 hrs by sulforhodamine B assay; assay type: functional; details: read-out: LC50 (the source's name)
CCRF-CEM = assay: Antiproliferative activity against human CCRF-CEM cells assessed as cell growth at 0.00001 M incubated for 48 hrs by SRB assay relative to control; assay type: functional; details: read-out: Activity
How it was run: (§1)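 NCI-60 five-dose screen over 10^-4–10^-8 M (10-fold dilutions). Cells grown in RPMI 1640 with 5% FBS and 2 mM L-glutamine, seeded at 5,000–40,000 cells/well and preincubated 24 h. Drug from DMSO stock, 48 h at 37 °C, 5% CO2. Adherent cells TCA-fixed and stained with 0.4% SRB; A515 read. Percent growth = (Ti−Tz)/(C−Tz)×100, or (Ti−Tz)/Tz×100 when Ti<Tz.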

COLO 205 = assay: Growth inhibition against human COLO 205 cells assessed as total growth inhibitory concentration incubated for 48 hrs by sulforhodamine B assay; assay type: functional
HT-29 = assay: Antiproliferative activity against human HT-29 cells assessed as cell growth at 0.00001 M incubated for 48 hrs by SRB assay relative to control; assay type: functional; details: read-out: Activity
How it was run: (§2)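 NCI-60 five-dose screen (10^-4 to 10^-8 M). Cells grown in RPMI 1640 with 5% FBS and 2 mM L-glutamine, plated at 5,000-40,000 cells/well and preincubated 24 h. Drug given from DMSO stock, then 48 h at 37 °C, 5% CO2. For adherent lines, cells fixed with cold TCA, SRB-stained and read at 515 nm. Percent growth taken against time-zero and untreated control.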

SNB-19 [2] = assay: Antiproliferative activity against human SNB-19 cells assessed as cell growth at 0.00001 M incubated for 48 hrs by SRB assay relative to control; assay type: functional; details: read-out: Activity
HEK293 = assay: Cytotoxicity against human HEK293 cells assessed as reduction in cell viability at 0.00001 M incubated for 48 hrs by MTT colorimetric assay relative to control; assay type: toxicity, cell-based; details: hek293, 48 h, 10 µM
HCC 2998 [3] = assay: Antiproliferative activity against human HCC 2998 cells assessed as cell growth at 0.000001 M incubated for 48 hrs by SRB assay relative to control; assay type: functional; details: read-out: Activity; how it was run: as §2
OVCAR-4 = assay: Antiproliferative activity against human OVCAR-4 cells assessed as cell growth at 0.00001 M incubated for 48 hrs by SRB assay relative to control; assay type: functional; details: read-out: Activity
BT-549 = assay: Growth inhibition against human BT-549 cells incubated for 48 hrs by sulforhodamine B assay; assay type: functional
786-0 = assay: Antiproliferative activity against human 786-0 cells assessed as cell growth at 0.000001 M incubated for 48 hrs by SRB assay relative to control; assay type: functional; details: read-out: Activity; how it was run: as §1
NCI-H522 [4] = assay: Antiproliferative activity against human NCI-H522 cells assessed as cell growth at 0.00000001 M incubated for 48 hrs by SRB assay relative to control; assay type: functional; details: dose 10 nM, read-out: Activity
NCI-H322M [5] = assay: Antiproliferative activity against human NCI-H322M cells assessed as cell growth at 0.00001 M incubated for 48 hrs by SRB assay relative to control; assay type: functional; details: read-out: Activity
SNB-75 = assay: Antiproliferative activity against human SNB-75 cells assessed as cell growth at 0.0000001 M incubated for 48 hrs by SRB assay relative to control; assay type: functional; details: dose 100 nM, read-out: Activity
NCI-H23 = assay: Antiproliferative activity against human NCI-H23 cells assessed as cell growth inhibition by measuring lethal concentration incubated for 48 hrs by sulforhodamine B assay; assay type: functional; details: read-out: LC50 (the source's name)
SK-OV-3 = assay: Antiproliferative activity against human SK-OV-3 cells assessed as cell growth at 0.000001 M incubated for 48 hrs by SRB assay relative to control; assay type: functional; details: read-out: Activity
M14 = assay: Antiproliferative activity against human M14 cells assessed as cell growth at 0.000001 M incubated for 48 hrs by SRB assay relative to control; assay type: functional; details: read-out: Activity
SK-MEL-5 = assay: Antiproliferative activity against human SK-MEL-5 cells assessed as cell growth at 0.0001 M incubated for 48 hrs by SRB assay relative to control; assay type: functional; details: read-out: Activity
MDA-MB-231 = assay: Antiproliferative activity against human MDA-MB-231 cells assessed as cell growth at 0.00000001 M incubated for 48 hrs by SRB assay relative to control; assay type: functional; details: dose 10 nM, read-out: Activity
NCI-H322M [6] = assay: Antiproliferative activity against human NCI-H322M cells assessed as cell growth at 0.00000001 M incubated for 48 hrs by SRB assay relative to control; assay type: functional; details: dose 10 nM, read-out: Activity
RXF 393 = assay: Growth inhibition against human RXF 393 cells incubated for 48 hrs by sulforhodamine B assay; assay type: functional
EKVX = assay: Antiproliferative activity against human EKVX cells assessed as cell growth at 0.00001 M incubated for 48 hrs by SRB assay relative to control; assay type: functional; details: read-out: Activity; how it was run: as §2
MDA-MB-435 = assay: Antiproliferative activity against human MDA-MB-435 cells assessed as cell growth at 0.00000001 M incubated for 48 hrs by SRB assay relative to control; assay type: functional; details: dose 10 nM, read-out: Activity
NCI-H522 [7] = assay: Antiproliferative activity against human NCI-H522 cells assessed as cell growth at 0.00001 M incubated for 48 hrs by SRB assay relative to control; assay type: functional; details: read-out: Activity
HCC 2998 [8] = assay: Antiproliferative activity against human HCC 2998 cells assessed as cell growth at 0.0001 M incubated for 48 hrs by SRB assay relative to control; assay type: functional; details: read-out: Activity; how it was run: as §2
SF-539 = assay: Antiproliferative activity against human SF-539 cells assessed as cell growth at 0.00001 M incubated for 48 hrs by SRB assay relative to control; assay type: functional; details: read-out: Activity

SMILES	growth at 0.01 µM (Hs-578T)	GI50 (KM12)	CC50 (A498)	growth at 0.1 µM (SNB-19 [1])	growth at 10 µM (SN12C)	GI50 (SF-268)	growth at 1 µM (OVCAR-8)	CC50 (HOP-92)	growth at 10 µM (CCRF-CEM)	TGI (COLO 205)	growth at 10 µM (HT-29)	growth at 10 µM (SNB-19 [2])	Activity (HEK293)	growth at 1 µM (HCC 2998 [3])	growth at 10 µM (OVCAR-4)	GI50 (BT-549)	growth at 1 µM (786-0)	growth at 0.01 µM (NCI-H522 [4])	growth at 10 µM (NCI-H322M [5])	growth at 0.1 µM (SNB-75)	other results
COc1ccc(-c2cn3ccnc3c(-c3ccc4ncn(C5CCCCC5)c4c3)n2)cc1	106%	1.35 µM	> 100 µM	108%	16%	2.38 µM	92%	> 100 µM	16%	14.4 µM	-5%	22%	16.51%	86%	35%	0.41 µM	34%	88%	53%	82%	CC50 (NCI-H23): > 100 µM; growth at 1 µM (SK-OV-3): 34%; growth at 1 µM (M14): 38%; growth at 100 µM (SK-MEL-5): -31%; growth at 0.01 µM (MDA-MB-231): 99%; growth at 0.01 µM (NCI-H322M [6]): 92%; GI50 (RXF 393): 1.3 µM; growth at 10 µM (EKVX): 25%; growth at 0.01 µM (MDA-MB-435): 92%; growth at 10 µM (NCI-H522 [7]): -7%; growth at 100 µM (HCC 2998 [8]): 20%; growth at 10 µM (SF-539): -53%
c1ccc(Cn2cnc3ccc(-c4nc(-c5ccc6c(c5)ncn6C5CCCCC5)cn5ccnc45)cc32)cc1	99%	2.09 µM	6.85 µM	103%	-32%	2.48 µM	102%	5.5 µM	8%	3.99 µM	-48%	28%	14.53%	105%	1%	1.2 µM	46%	93%	8%	82%	CC50 (NCI-H23): 1.33 µM; growth at 1 µM (SK-OV-3): 100%; growth at 1 µM (M14): 65%; growth at 100 µM (SK-MEL-5): -46%; growth at 0.01 µM (MDA-MB-231): 102%; growth at 0.01 µM (NCI-H322M [6]): 97%; GI50 (RXF 393): 1.22 µM; growth at 10 µM (EKVX): -31%; growth at 0.01 µM (MDA-MB-435): 91%; growth at 10 µM (NCI-H522 [7]): -37%; growth at 100 µM (HCC 2998 [8]): -89%; growth at 10 µM (SF-539): -75%
